Test results taken from ChEMBL document CHEMBL3612038, “N-Alkyl/aryl-4-(3-substituted-3-phenylpropyl)piperazine-1-carbothioamide as dual-action vaginal microbicides with reverse transcriptase inhibition” (Eur J Med Chem, 2015).
In brackets after ≈: the same amount, converted by molar mass.

Experiments:
Oryctolagus cuniculus [1] = assay: Apparent […] volume of distribution in New-Zealand rabbit at 33 mg/kg dosed through vaginal administration by LC-MS/MS method; assay type: ADME, organism-based; conditions: in vivo
Method in brief: (§1)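 Female New Zealand rabbits received a single vaginal dose of 33 mg/kg. Drug in plasma was quantified by LC-MS/MS on a C18 column with phenacetin as internal standard. For each plasma sample (50 µL), 200 µL of internal-standard solution (200 ng/mL phenacetin in acetonitrile) was added. Samples were mixed, centrifuged at 13,000 rpm for 20 min, and the supernatant injected. The method was validated to FDA bioanalytical criteria.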

[2] = Cmax in New-Zealand rabbit at 33 mg/kg dosed through vaginal administration by LC-MS/MS method; assay type: ADME, organism-based, Oryctolagus cuniculus; parameters: dose 33 mg/kg; conditions: in vivo; method in brief: as §1
[3] = AUC (0 to infinity) in New-Zealand rabbit at 33 mg/kg dosed through vaginal administration by LC-MS/MS method; assay type: ADME, organism-based, Oryctolagus cuniculus; parameters: dose 33 mg/kg, time infinity; conditions: in vivo; method in brief: as §1
[4] = Spermicidal activity in liquefied human semen assessed as reduction in motile spermatozoa incubated at 37 degC for 30 mins; assay type: functional, Sperm
Method in brief: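 Compounds dissolved in minimal DMSO, diluted with 0.85% saline to 1.0% test solution; liquefied human semen mixed 1:5 with test solution, vortexed 10 s; motile sperm scored by phase-contrast microscopy over 60 s in five fields. MEC = lowest concentration immobilizing 100% of sperm, still immotile after dilution with nutrient medium.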

Trichomonas vaginalis [5] = assay: Anti-trichomonas activity against MTZ-susceptible Trichomonas vaginalis incubated for 3 to 48 hrs by trypan blue exclusion assay; assay type: functional
Method in brief: (§2)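 Trichomonas vaginalis trophozoites (5 × 10^4/L as printed) in TYM medium; DMSO stocks (100.0 mg/mL) serially diluted in TYM to 0.1 mg/mL, DMSO/TYM vehicle controls. Anaerobic incubation at 37 °C; viability checked 3–48 h by microscopy (200×) with trypan blue exclusion. MIC = lowest concentration killing all cells within 48 h.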

[6] = Terminal half life in New-Zealand rabbit at 33 mg/kg dosed through vaginal administration by LC-MS/MS method; assay type: ADME, organism-based, Oryctolagus cuniculus; conditions: in vivo, read-out: beta t1/2 (converted); method in brief: as §1
[7] = Tmax in New-Zealand rabbit at 33 mg/kg dosed through vaginal administration by LC-MS/MS method; assay type: ADME, organism-based, Oryctolagus cuniculus; conditions: in vivo; method in brief: as §1
Sporothrix schenckii = assay: Antifungal activity against Sporothrix schenckii incubated for 48 hrs by broth micro-dilution method; assay type: functional
Method in brief: (§3)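 Broth microdilution per NCCLS guidelines in RPMI 1640 buffered with MOPS; starting inoculum 1–5 × 10^3 CFU/mL; plates incubated at 35 °C, MIC read after 48 h.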

Cryptococcus neoformans = assay: Antifungal activity against Cryptococcus neoformans incubated for 48 hrs by broth micro-dilution method; assay type: functional; method in brief: as §3
Oryctolagus cuniculus [8] = assay: Drug level in plasma of New-Zealand rabbit at 33 mg/kg dosed through vaginal administration by LC-MS/MS method; assay type: ADME, organism-based; conditions: in vivo, other; method in brief: as §1
Trichomonas vaginalis [9] = assay: Anti-trichomonas activity against MTZ-resistant Trichomonas vaginalis incubated for 3 to 48 hrs by trypan blue exclusion assay; assay type: functional; method in brief: as §2
[10] = Stability in simulated vaginal fluid at pH 4.2 at 200 ng/ml by LC-MS/MS method; conditions: buffer
Candida albicans = assay: Antifungal activity against Candida albicans incubated for 48 hrs by broth micro-dilution method; assay type: functional; method in brief: as §3
Candida parapsilosis = assay: Antifungal activity against Candida parapsilosis ATCC 22019 incubated for 48 hrs by broth micro-dilution method; assay type: functional; conditions: Lodderomyces parapsilosis, ATCC 22019, 48 h; method in brief: as §3
[11] = test system: Trichophyton mentagrophytes; assay: Antifungal activity against Trichophyton mentagrophytes incubated for 48 hrs by broth micro-dilution method; assay type: functional; method in brief: as §3
Aspergillus fumigatus = assay: Antifungal activity against Aspergillus fumigatus incubated for 48 hrs by broth micro-dilution method; assay type: functional; method in brief: as §3

CCCCCCCCCc1ccc(OCCOCCOCCOCCOCCOCCOCCOCCOCCO)cc1 [NONOXYNOL 9]
Vd/F (Oryctolagus cuniculus [1]): 7931.32 L/kg | Cmax [2]: 3.66 ng/mL | AUC(0-inf) [3]: 12.9 ng·h/mL | MEC [4]: 0.05% | minimal effective concentration ([4]; Homo sapiens, Sperm, Semen, 0.5 h, read-out: MEC): 810 µM | MIC (Trichomonas vaginalis [5]): 81.2 µM (≈ 50.1 µg/mL) | half-life [6]: 1.59 h | Tmax [7]: 1 h | MIC (Sporothrix schenckii): > 81.2 µM | MIC (Cryptococcus neoformans): > 81.2 µM | Drug uptake (Oryctolagus cuniculus [8]): Not Active | MIC (Trichomonas vaginalis [9]): 122 µM (≈ 75.1 µg/mL) | Stability [10]: > 1 h | MIC (Candida albicans): > 81.2 µM | MIC (Candida parapsilosis): > 81.2 µM | MIC [11]: > 81.2 µM | MIC (Aspergillus fumigatus): > 81.2 µM
